PubChem BioAssay
Activity calls are given as the source filed them.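 Rule for the calls, unless noted: active = viability at or below 10% of carrier control in both of two separate runs; inconclusive = viability at or below 10% in only one of the two runs; inactive = the rest.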

Legend:
[1] = reduced viability of SK-BR-3 breast cancer cells – cell-based, 24 h, human, pilot screen (AID 572); details: SK-BR-3 viability, CellTiter-Glo luminescence, at 10 µM, stronger effect = lower value;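 note: compound exposure lasted between 18 and 24 h rather than exactly 24 h; 100% = carrier-treated control wells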
[2] = HUVEC growth inhibition – cell-based, human, primary screen (AID 575;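 active = viability at or below 30% in both replicate assays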;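 note: 100% = median of untreated cell wells with 0.1% DMSO on each plate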); details: HUVEC proliferation, CellTiter-Glo luminescence, 72 h; at 10 µM; stronger effect = lower value
In short: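 Assay system: Primary human umbilical vein endothelial cells | Quantity: 1250 cells per well | Medium: Supplemented EBM, 2% fetal bovine serum | Detection: CellTiter-Glo luminescence measuring cellular ATP | Read-out: % viability vs DMSO wells | Plate: Collagen-coated 384-well format | Times: 72 h exposure, 37 °C, 5% CO2, 30 min RT equilibration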

[3] = H69AR cell proliferation blockers – human, duplicate replicates, primary screen (AID 580;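 active = viability at or under a set limit in both replicates, limit being median viability minus 3 SD, cut at about 48% in these data, passing the limit was not always enough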;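 note: 100% = mean luminescence of untreated wells and 0% = no signal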); details: H69AR lung tumor cells viability, ATP luminescence, 72 h; at 10 µM; stronger effect = lower value
[4] = MRP1 drug-resistance reversers in H69AR cells – cell-based, doxorubicin co-treatment, pilot screen (AID 601;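 active = viability loss from added drug above about 55%, and viability with drug at most 40%, in both replicates, limit read from the data, passing the limit was not always enough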); details: CellTiter-Glo, 72 h, at 10 µM; for differential viability (reversal): stronger effect = higher value
[5] = yeast transport mutant growth inhibition pilot in 384-well plates, post-Golgi transport modulator project (AID 636; in the data active = inhibition above about 31%); details: absorbance 615 nm, about 18 h, stronger effect = higher value
[6] = growth suppression of yeast trafficking mutant, preliminary HTS, modulators of trafficking downstream of Golgi apparatus project, 1536-format plate, OD 615 nm (AID 637; in the data active = inhibition above about 30%); details: yeast transport mutant growth, absorbance 615 nm, 18 h; stronger effect = higher value
[7] = H69AR cells + 2 uM doxorubicin, measured here: viability with 2 uM doxorubicin, stronger effect = lower value
[8] = H69AR cells, compound alone cytotoxicity

Compound	viability [1]	viability [2]	viability [3]	differential viability (reversal) ([4]; H69AR cells + 2 uM doxorubicin)	viability [4, 7]	viability [4, 8]	inhibition [5]	inhibition [6]
COC(=O)[C@H](C)NC(=O)Nc1cccc(C(F)(F)F)c1	145% (inactive)	97.2% (inactive)	89.9% (inactive)	-5.75% (inactive)	95.7%	89.9%	-0.96% (inactive)	30% (active)
CCOC(=O)N1CCN(C(=O)c2ccc3c(=O)n(Cc4ccc(OC)cc4)c(=S)[nH]c3c2)CC1	99% (inactive)	64.6% (inactive)	72.5% (inactive)	47.4% (inactive)	25.1%	72.5%	-0.13% (inactive)	-5.08% (inactive)
COCc1nnc(SCC(=O)NC(C)c2ccccc2)n1-c1ccccc1 (stereo unspecified)	84% (inactive)	101% (inactive)	100% (inactive)	-5.31% (inactive)	105%	100%	-4.66% (inactive)	1.27% (inactive)
CCSc1nc(O)c(C2OC(=O)c3c2ccc(OC)c3OC)c(=O)n1-c1ccccc1 (stereo unspecified)	129% (inactive)	94.5% (inactive)	96.5% (inactive)	11.4% (inactive)	85.1%	96.5%	-9.45% (inactive)	4.35% (inactive)
CCOC(=O)C1CCCN(CC(=O)NC2CC2)C1 (stereo unspecified)	112% (inactive)	96.6% (inactive)	88.2% (inactive)	-1.56% (inactive)	89.7%	88.2%	-7.16% (inactive)	-2.91% (inactive)
COc1ccc(-c2nnc(SCC(=O)Nc3sc4c(c3C#N)CCC4)n2CC2CCCO2)cc1 (stereo unspecified)	89% (inactive)	97% (inactive)	93.8% (inactive)	19.5% (inactive)	74.4%	93.8%	2.43% (inactive)	-1.43% (inactive)
CCOc1nc(OCC)nc(N2CCC(C)CC2)n1	91% (inactive)	108% (inactive)	84.9% (inactive)	-10.5% (inactive)	95.4%	84.9%	-5% (inactive)	31.4% (active)
CCc1nc2sc3ccccc3c(=O)c2c(=O)n1Cc1ccco1	73% (inactive)	82.6% (inactive)	77% (inactive)	2.49% (inactive)	74.5%	77%	-3.77% (inactive)	0.98% (inactive)
CS(=O)(=O)N(CC(=O)N1CCCCCC1)c1ccc(Br)cc1	86% (inactive)	96.5% (inactive)	97.9% (inactive)	17.2% (inactive)	80.6%	97.9%	-7.47% (inactive)	-10% (inactive)
CCCN1Cc2cccc(C(=O)NC3CCCC3)c2C1=O	111% (inactive)	91.5% (inactive)	87.9% (inactive)	5.09% (inactive)	82.8%	87.9%	-7.47% (inactive)	6.36% (inactive)
Cc1c(Cl)cccc1NC(=O)CCN1CCCCCC1	116% (inactive)	103% (inactive)	88.3% (inactive)	2.1% (inactive)	86.2%	88.3%	-6.85% (inactive)	5.64% (inactive)
Cc1csc(NC(=O)C2CCCO2)n1 (stereo unspecified)	87% (inactive)	86.9% (inactive)	91.4% (inactive)	9.97% (inactive)	81.4%	91.4%	-4.16% (inactive)	10.3% (inactive)
CN=c1sc2ccccc2n1CC(O)COCc1ccco1 (stereo unspecified)	107% (inactive)	86.6% (inactive)	98.4% (inactive)	10.8% (inactive)	87.5%	98.4%	-8.49% (inactive)	1.94% (inactive)
Cc1cccc(C(=O)O)c1NC(=O)c1ccc(F)cc1	109% (inactive)	107% (inactive)	104% (inactive)	3.75% (inactive)	100%	104%	0.27% (inactive)	-1.09% (inactive)
NNC(=O)c1ccncc1	108% (inactive)	101% (inactive)	104% (inactive)	10.2% (inactive)	93.7%	104%	1.04% (inactive)	17.5% (inactive)
c1cncc(C2Nc3ccccc3-c3nc4ccccc4n32)c1 (stereo unspecified)	90% (inactive)	98.1% (inactive)	78.7% (inactive)	-12.2% (inactive)	90.9%	78.7%	-2.53% (inactive)	0.91% (inactive)
O=C(CSc1nnc(-c2ccco2)n1-c1ccccc1)N1CCN(C(=O)c2ccco2)CC1	137% (inactive)	80.3% (inactive)	84.4% (inactive)	-1.54% (inactive)	85.9%	84.4%	-1.17% (inactive)	-0.82% (inactive)
Cn1c(=O)c2[nH]cnc2n(C)c1=O	101% (inactive)	107% (inactive)	97.4% (inactive)	5.22% (inactive)	92.1%	97.4%	-1.3% (inactive)	-2.83% (inactive)
Cc1ccc2c(c1)N(CC(=O)Nc1ccc3c(c1)OCCO3)C(=O)CO2	104% (inactive)	103% (inactive)	105% (inactive)	10.7% (inactive)	94.3%	105%	-5% (inactive)	-4.73% (inactive)

Compound	viability [1]	viability [2]	viability [3]	differential viability (reversal) ([4]; H69AR cells + 2 uM doxorubicin)	viability [4, 7]	viability [4, 8]	inhibition [5]	inhibition [6]
CCc1c(C)c2ccc(OCC(=O)OC)cc2oc1=O	109% (inactive)	92.8% (inactive)	94.4% (inactive)	-2.49% (inactive)	96.9%	94.4%	-1.49% (inactive)	21.4% (inactive)
CCOCC(=O)Nc1c(C(=O)Nc2ccc(OC)cc2OC)oc2ccccc12	65.5% (inactive)	50.9% (inactive)	48% (active)	-0.305% (inactive)	48.3%	48%	-6.62% (inactive)	-3.77% (inactive)
O=C(COC(=O)C12CC3CC(CC(C3)C1)C2)NCc1ccco1	101% (inactive)	98.5% (inactive)	64.6% (inactive)	-21.4% (inactive)	86%	64.6%	-4.16% (inactive)	-3.93% (inactive)
CCOC(=O)N1CCC(n2c(=S)[nH]c3cc(OC)c(OC)cc3c2=O)CC1	114% (inactive)	59.5% (inactive)	57.1% (inactive)	-2.02% (inactive)	59.1%	57.1%	-4.16% (inactive)	-1.27% (inactive)
CCCC1O[C@@H]2C[C@H]3[C@@H]4CCC5=CC(=O)C=C[C@]5(C)[C@H]4[C@@H](O)C[C@]3(C)[C@]2(C(=O)CO)O1 (stereo partly specified)	109% (inactive)	82.4% (inactive)	79.6% (inactive)	0.52% (inactive)	79.1%	79.6%	1.04% (inactive)	-3.83% (inactive)
CC(=O)OC(C)C[N+](C)(C)C (stereo unspecified)	103% (inactive)	86.7% (inactive)	104% (inactive)	14.9% (inactive)	89.3%	104%	-5.97% (inactive)	3.5% (inactive)
Cc1ccc(S(=O)(=O)C(C#N)c2nc3ccccc3nc2OC(C)C)cc1 (stereo unspecified)	101% (inactive)	91% (inactive)	105% (inactive)	7.79% (inactive)	97.3%	105%	-4.13% (inactive)	4.55% (inactive)
O=C(CSc1nnc(COc2ccc(Cl)cc2)o1)OC1CCCCC1	106% (inactive)	95.5% (inactive)	102% (inactive)	6.06% (inactive)	95.9%	102%	4.66% (inactive)	-3.87% (inactive)
CCOC(=O)c1[nH]c(CSc2nnc(-c3ccncc3)n2CCOC)c(C(=O)OCC)c1C	94% (inactive)	96.7% (inactive)	94.8% (inactive)	4.23% (inactive)	90.6%	94.8%	-5.19% (inactive)	1.31% (inactive)
COC(=O)c1cccc(Nc2cc(C)nc(-c3ccccc3O)n2)c1	69% (inactive)	62.3% (inactive)	64.4% (inactive)	-6.26% (inactive)	70.7%	64.4%	0% (inactive)	2.18% (inactive)
COc1ccc(C2C3=C(CCCC3=O)Nc3nc(SCc4ccccc4)nn32)cc1OC (stereo unspecified)	101% (inactive)	121% (inactive)	74.9% (inactive)	-21% (inactive)	96%	74.9%	-4.46% (inactive)	0.36% (inactive)
COc1ccc(-c2nnc(SCc3nnc(-c4ccc(Cl)cc4)o3)n2-c2ccccc2)cc1	73% (inactive)	55.6% (inactive)	84.3% (inactive)	4.27% (inactive)	80%	84.3%	-2.27% (inactive)	15.4% (inactive)
NC(=O)C1(N2CCCCC2)CCN(C(=O)Nc2ccccc2C(F)(F)F)CC1	97% (inactive)	105% (inactive)	90.9% (inactive)	4.2% (inactive)	86.7%	90.9%	-0.39% (inactive)	5.08% (inactive)
CCc1nc(SCc2cc(Cl)ccc2OC)n[nH]1	99% (inactive)	94.2% (inactive)	94.7% (inactive)	-11.5% (inactive)	106%	94.7%	-0.68% (inactive)	-6.55% (inactive)
COCCCN1C(=O)C(O)=C(C(C)=O)C1c1ccccn1 (stereo unspecified)	106% (inactive)	102% (inactive)	86.6% (inactive)	0.675% (inactive)	85.9%	86.6%	-3.73% (inactive)	-1.45% (inactive)
Cn1c(=O)c2c(nc(CN3CCCCC3)n2CCCc2ccccc2)n(C)c1=O	122% (inactive)	103% (inactive)	81.7% (inactive)	0.72% (inactive)	81%	81.7%	-1.3% (inactive)	6.23% (inactive)
Cc1ccc(OCCN2CCN(C(=O)CCC(=O)Nc3nnc(C)s3)CC2)cc1	88% (inactive)	118% (inactive)	88.6% (inactive)	-3.2% (inactive)	91.8%	88.6%	-7.03% (inactive)	2.91% (inactive)
Cc1ccc(N2CCN(CCc3nc4cc(NS(C)(=O)=O)ccc4n3C)CC2)cc1	104% (inactive)	110% (inactive)	90.1% (inactive)	3.72% (inactive)	86.4%	90.1%	-6.75% (inactive)	-5.74% (inactive)
